# According to ChEMBL document CHEMBL1671684, “In vitro resistance profile of the hepatitis C virus NS3/4A protease inhibitor TMC435” (Antimicrob Agents Chemother, 2010):
# Assays:
# [1] = tested on: Hepatitis C virus; assay: Antiviral activity against Hepatitis C virus subtype 1b expressing NS3 F43V mutant infected in HuH7 cells after 48 hrs by luciferase reporter assay; format: functional, organism-based, Hepacivirus hominis; details: genotype 1b, Huh-7, 48 h
# Summary of the method: (§1)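 Genotype 1b con1 subgenomic bicistronic replicon (clone ET) with luciferase reporter and adaptive mutations E1202G, T1280I, K1846T, carrying site-directed NS3 single or double mutations. 10 μg wild-type or mutant replicon RNA electroporated into Huh7-lunet cells, seeded 4,000 cells/well over a nine-point inhibitor dilution series, 48 h at 37°C, 5% CO2, then luminescence read. EC50 taken as median of individual experiments; fold change relative to parental replicon EC50.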
# [2] = tested on: Hepatitis C virus; assay: Antiviral activity against Hepatitis C virus subtype 1b expressing NS3 Q80K mutant infected in HuH7 cells after 48 hrs by luciferase reporter assay; format: functional, organism-based, Hepacivirus hominis; details: genotype 1b, Huh-7, 48 h; summary of the method: as §1
# [3] = tested on: Hepatitis C virus; assay: Ratio of EC50 for Hepatitis C virus subtype 1b expressing NS3 R155K mutant to EC50 for Hepatitis C virus subtype 1b expressing WT NS3 infected in HuH7 cells after 48 hrs by luciferase reporter assay; format: functional, Hepacivirus hominis, genotype 1b, Huh-7
# Summary of the method: (§2)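 Transient replicon assay: site-directed single or multiple NS3 mutations engineered into genotype 1b (con1, clone ET) subgenomic bicistronic replicon with luciferase reporter and adaptive mutations E1202G, T1280I, K1846T. Huh7-lunet cells electroporated with 10 μg wild-type or mutant replicon RNA, seeded 4,000 cells/well with nine-point inhibitor dilution; 48 h, 37°C, 5% CO2; luminescence read-out. EC50 as median of individual experiments; fold change versus parental replicon EC50.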
# [4] = tested on: Hepatitis C virus; assay: Ratio of EC50 for Hepatitis C virus subtype 1b expressing NS3 D168A mutant to EC50 for Hepatitis C virus subtype 1b expressing WT NS3 infected in HuH7 cells after 48 hrs by luciferase reporter assay; format: functional, Hepacivirus hominis, genotype 1b, Huh-7; summary of the method: as §1
# [5] = tested on: Hepatitis C virus; assay: Antiviral activity against Hepatitis C virus subtype 1b expressing NS3 R155I mutant infected in HuH7 cells after 48 hrs by luciferase reporter assay; format: functional, organism-based, Hepacivirus hominis; details: genotype 1b, Huh-7, 48 h; summary of the method: as §1
# [6] = tested on: Hepatitis C virus; assay: Antiviral activity against Hepatitis C virus subtype 1b expressing NS3 Q80G mutant infected in HuH7 cells after 48 hrs by luciferase reporter assay; format: functional, organism-based, Hepacivirus hominis; details: genotype 1b, Huh-7, 48 h; summary of the method: as §1
# [7] = tested on: Hepatitis C virus; assay: Antiviral activity against Hepatitis C virus subtype 1b expressing NS3 D168E mutant infected in HuH7 cells after 48 hrs by luciferase reporter assay; format: functional, organism-based, Hepacivirus hominis; details: genotype 1b, Huh-7, 48 h; summary of the method: as §1
# [8] = tested on: Hepatitis C virus; assay: Antiviral activity against Hepatitis C virus subtype 1b expressing NS3 D168A mutant infected in HuH7 cells after 48 hrs by luciferase reporter assay; format: functional, organism-based, Hepacivirus hominis; details: genotype 1b, Huh-7, 48 h; summary of the method: as §1
# [9] = tested on: Hepatitis C virus; assay: Ratio of EC50 for Hepatitis C virus subtype 1b expressing NS3 F43S mutant to EC50 for Hepatitis C virus subtype 1b expressing WT NS3 infected in HuH7 cells after 48 hrs by luciferase reporter assay; format: functional, Hepacivirus hominis, genotype 1b, Huh-7; summary of the method: as §2
# [10] = tested on: Hepatitis C virus; assay: Antiviral activity against Hepatitis C virus subtype 1b expressing NS3 Q80R and D168A mutant infected in HuH7 cells after 48 hrs by luciferase reporter assay; format: functional, organism-based, Hepacivirus hominis; details: genotype 1b, Huh-7, 48 h; summary of the method: as §1
# [11] = tested on: Hepatitis C virus; assay: Antiviral activity against Hepatitis C virus subtype 1b expressing NS3 A156S mutant infected in HuH7 cells after 48 hrs by luciferase reporter assay; format: functional, organism-based, Hepacivirus hominis; details: genotype 1b, Huh-7, 48 h; summary of the method: as §1
# [12] = tested on: Hepatitis C virus; assay: Ratio of EC50 for Hepatitis C virus subtype 1b expressing NS3 Q80G mutant to EC50 for Hepatitis C virus subtype 1b expressing WT NS3 infected in HuH7 cells after 48 hrs by luciferase reporter assay; format: functional, Hepacivirus hominis, genotype 1b, Huh-7; summary of the method: as §2
# [13] = tested on: Hepatitis C virus; assay: Antiviral activity against Hepatitis C virus subtype 1b expressing NS3 Q80H mutant infected in HuH7 cells after 48 hrs by luciferase reporter assay; format: functional, organism-based, Hepacivirus hominis; details: genotype 1b, Huh-7, 48 h; summary of the method: as §1
# [14] = tested on: Hepatitis C virus; assay: Ratio of EC50 for Hepatitis C virus subtype 1b expressing NS3 Q80K mutant to EC50 for Hepatitis C virus subtype 1b expressing WT NS3 infected in HuH7 cells after 48 hrs by luciferase reporter assay; format: functional, Hepacivirus hominis, genotype 1b, Huh-7; summary of the method: as §2
# [15] = tested on: Hepatitis C virus; assay: Antiviral activity against Hepatitis C virus subtype 1b expressing NS3 R155T mutant infected in HuH7 cells after 48 hrs by luciferase reporter assay; format: functional, organism-based, Hepacivirus hominis; details: genotype 1b, Huh-7, 48 h; summary of the method: as §1
# [16] = tested on: Hepatitis C virus; assay: Ratio of EC50 for Hepatitis C virus subtype 1b expressing NS3 Q80R and R155K mutant to EC50 for Hepatitis C virus subtype 1b expressing WT NS3 infected in HuH7 cells after 48 hrs by luciferase reporter assay; format: functional, Hepacivirus hominis, genotype 1b, Huh-7; summary of the method: as §2
# [17] = tested on: Hepatitis C virus; assay: Antiviral activity against Hepatitis C virus subtype 1b expressing NS3 F43S mutant infected in HuH7 cells after 48 hrs by luciferase reporter assay; format: functional, organism-based, Hepacivirus hominis; details: genotype 1b, Huh-7, 48 h; summary of the method: as §1
# [18] = tested on: Hepatitis C virus; assay: Antiviral activity against Hepatitis C virus subtype 1b expressing NS3 D168G mutant infected in HuH7 cells after 48 hrs by luciferase reporter assay; format: functional, organism-based, Hepacivirus hominis; details: genotype 1b, Huh-7, 48 h; summary of the method: as §1
# [19] = tested on: Hepatitis C virus; assay: Ratio of EC50 for Hepatitis C virus subtype 1b expressing NS3 D168V mutant to EC50 for Hepatitis C virus subtype 1b expressing WT NS3 infected in HuH7 cells after 48 hrs by luciferase reporter assay; format: functional, Hepacivirus hominis, genotype 1b, Huh-7; summary of the method: as §2
# [20] = tested on: Hepatitis C virus; assay: Antiviral activity against Hepatitis C virus subtype 1b expressing NS3 V36M mutant infected in HuH7 cells after 48 hrs by luciferase reporter assay; format: functional, organism-based, Hepacivirus hominis; details: genotype 1b, Huh-7, 48 h; summary of the method: as §1
# [21] = tested on: Hepatitis C virus; assay: Ratio of EC50 for Hepatitis C virus subtype 1b expressing NS3 F43S and Q80R mutant to EC50 for Hepatitis C virus subtype 1b expressing WT NS3 infected in HuH7 cells after 48 hrs by luciferase reporter assay; format: functional, Hepacivirus hominis, genotype 1b, Huh-7; summary of the method: as §2
# [22] = tested on: Hepatitis C virus; assay: Antiviral activity against Hepatitis C virus subtype 1b expressing NS3 R155K mutant infected in HuH7 cells after 48 hrs by luciferase reporter assay; format: functional, organism-based, Hepacivirus hominis; details: genotype 1b, Huh-7, 48 h; summary of the method: as §1
# [23] = tested on: Hepatitis C virus; assay: Ratio of EC50 for Hepatitis C virus subtype 1b expressing NS3 V36 M mutant to EC50 for Hepatitis C virus subtype 1b expressing WT NS3 infected in HuH7 cells after 48 hrs by luciferase reporter assay; format: functional, Hepacivirus hominis, genotype 1b, Huh-7; summary of the method: as §2
# [24] = tested on: Hepatitis C virus; assay: Antiviral activity against Hepatitis C virus subtype 1b expressing NS3 Q80R and R155K mutant infected in HuH7 cells after 48 hrs by luciferase reporter assay; format: functional, organism-based, Hepacivirus hominis; details: genotype 1b, Huh-7, 48 h; summary of the method: as §1
# [25] = tested on: Hepatitis C virus; assay: Ratio of EC50 for Hepatitis C virus subtype 1b expressing NS3 Q80L mutant to EC50 for Hepatitis C virus subtype 1b expressing WT NS3 infected in HuH7 cells after 48 hrs by luciferase reporter assay; format: functional, Hepacivirus hominis, genotype 1b, Huh-7; summary of the method: as §2
# [26] = tested on: Hepatitis C virus; assay: Ratio of EC50 for Hepatitis C virus subtype 1b expressing NS3 R155M mutant to EC50 for Hepatitis C virus subtype 1b expressing WT NS3 infected in HuH7 cells after 48 hrs by luciferase reporter assay; format: functional, Hepacivirus hominis, genotype 1b, Huh-7; summary of the method: as §2
# [27] = tested on: Hepatitis C virus; assay: Antiviral activity against Hepatitis C virus subtype 1b expressing NS3 Q80R mutant infected in HuH7 cells after 48 hrs by luciferase reporter assay; format: functional, organism-based, Hepacivirus hominis; details: genotype 1b, Huh-7, 48 h; summary of the method: as §1
# [28] = tested on: Hepatitis C virus; assay: Ratio of EC50 for Hepatitis C virus subtype 1b expressing NS3 D168H mutant to EC50 for Hepatitis C virus subtype 1b expressing WT NS3 infected in HuH7 cells after 48 hrs by luciferase reporter assay; format: functional, Hepacivirus hominis, genotype 1b, Huh-7; summary of the method: as §2
# [29] = tested on: Hepatitis C virus; assay: Ratio of EC50 for Hepatitis C virus subtype 1b expressing NS3 D168N mutant to EC50 for Hepatitis C virus subtype 1b expressing WT NS3 infected in HuH7 cells after 48 hrs by luciferase reporter assay; format: functional, Hepacivirus hominis, genotype 1b, Huh-7; summary of the method: as §2
# [30] = tested on: Hepatitis C virus; assay: Ratio of EC50 for Hepatitis C virus subtype 1b expressing NS3 T54A mutant to EC50 for Hepatitis C virus subtype 1b expressing WT NS3 infected in HuH7 cells after 48 hrs by luciferase reporter assay; format: functional, Hepacivirus hominis, genotype 1b, Huh-7; summary of the method: as §2
# [31] = tested on: Hepatitis C virus; assay: Antiviral activity against Hepatitis C virus subtype 1b expressing NS3 D168H mutant infected in HuH7 cells after 48 hrs by luciferase reporter assay; format: functional, organism-based, Hepacivirus hominis; details: genotype 1b, Huh-7, 48 h; summary of the method: as §1
# [32] = tested on: Hepatitis C virus; assay: Antiviral activity against Hepatitis C virus subtype 1b expressing NS3 A156V mutant infected in HuH7 cells after 48 hrs by luciferase reporter assay; format: functional, organism-based, Hepacivirus hominis; details: genotype 1b, Huh-7, 48 h; summary of the method: as §1
Structure (SMILES),EC50 [2] [µM],Ratio EC50 [3],Ratio EC50 [4],EC50 [6] [µM],EC50 [7] [µM],EC50 [8] [µM],Ratio EC50 [9],EC50 [11] [µM],Ratio EC50 [12],Ratio EC50 [14],EC50 [15] [µM],EC50 [17] [µM],EC50 [20] [µM],EC50 [22] [µM],Ratio EC50 [23],Ratio EC50 [26],EC50 [27] [µM],Ratio EC50 [28],Ratio EC50 [29],Ratio EC50 [30],also measured
COc1ccc2c(O[C@@H]3C[C@H]4C(=O)N[C@]5(C(=O)NS(=O)(=O)C6CC6)C[C@H]5/C=C\CCCCN(C)C(=O)[C@@H]4C3)cc(-c3nc(C(C)C)cs3)nc2c1C [SIMEPREVIR],0.062,30,594,0.022,0.302,6.36,12,0.003,1.8,7.7,0.314,0.083,0.02,0.26,2,0.4,0.049,368,6.6,0.6,EC50 [1]: 0.626 µM; EC50 [5]: 0.0066 µM; EC50 [10]: 16.9 µM; EC50 [13]: 0.041 µM; Ratio EC50 [16]: 270; EC50 [18]: 0.042 µM; Ratio EC50 [19]: 2591; Ratio EC50 [21]: 286; EC50 [24]: 2.85 µM; Ratio EC50 [25]: 2.1; EC50 [31]: 5.66 µM; EC50 [32]: 2.15 µM
CCC[C@H](NC(=O)[C@@H]1[C@H]2CCC[C@H]2CN1C(=O)[C@@H](NC(=O)[C@@H](NC(=O)c1cnccn1)C1CCCCC1)C(C)(C)C)C(=O)C(=O)NC1CC1 [TELAPREVIR],0.147,10,0.4,0.202,0.113,0.046,6.1,3.11,1.2,0.5,22.7,0.749,0.886,1.47,10,14,0.216,0.7,1.2,7.5,EC50 [31]: 0.102 µM; EC50 [32]: 15.5 µM
